High-throughput results (PubChem)
Most compounds without a hit are left out; they make up all but 1.5% or so of the library.
C2C12 statin – protects C2C12 myotubes from simvastatin toxicity | ATP luminescence, 48 h; scaled: DMSO 0, geranylgeraniol control 100 | rescue of ATP level, % at 7.49 µM | actives 0.78% (n = 330,000) | AID 602340;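 active = mean ATP rescue above about 67%, or every replicate alone reaching that limit, limit read from the data, passing the limit was not always enough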;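 note: myotubes were challenged with 10 µM simvastatin during compound exposure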
Cneo AK release – Cryptococcus neoformans lysis via adenylate kinase release | actives 0.2% (n = 360,000) | AID 651654 | C. neoformans lysis, adenylate kinase release luminescence, 4 h; normalised: neutral wells 0, clomiphene wells 100 | lysis activity, % at 15 µM;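 active = mean lysis activity across replicates of at least 80%, whatever share of replicates individually reach that level; inactive = mean lysis activity below 80%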
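Material: C. neoformans cells | Amount: Yeast cell density of 5 × 10^6 cells/mL | Medium: Fresh YPD growth medium | Dosing: Single dose | Times: Static 4 h at 37 °C with compound, 1 h detection | Detection: AK luminescence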
SUMO Mot1 rescue – blocks SUMOylation pathway, rescuing yeast Mot1-301 growth | S. cerevisiae Mot1-301 growth rescue, ATP luminescence, 38.5C; percent above DMSO median, 100 means doubled | growth rescue, % at 18.8 µM | actives 1% (n = 320,000) | AID 2716;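 active = every valid replicate shows activation above 250% relative to neutral control wells; inactive = the rest, any valid replicate at or below 250%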;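 note: OY570 slx delta 5 strain wells were the positive control but not used for scaling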
* marks the source's active call; other numbers are inactive results; ? = inconclusive; · = no result shown.

SMILES	C2C12 statin	Cneo AK release	SUMO Mot1 rescue
CCCC(=O)Nc1ccc2c(c1)C(=O)N(C)C[C@@H](OC)[C@H](C)CN(C(=O)CC)[C@@H](C)CO2	-1.1	·	·
O=C(NC1CCC1)[C@@H]1[C@@H](CO)[C@@H]2Cn3c(ccc(-c4ccc(F)cc4)c3=O)[C@H]1N2	1.0	-3.0	·
CC(C)NC(=O)Nc1ccc2c(c1)C(=O)N([C@H](C)CO)C[C@H](C)[C@@H](CN(C)Cc1ccncc1)O2	-2.7	-7.2	·
Fc1ccccc1CNC(=S)NCc1ccc(Cl)cc1	-1.4	194.2*	14.5
CCc1cccc(NC(=O)c2ccc(CNc3c(N4CCCC4)c(=O)c3=O)cc2)c1	100.0*	-0.9	-11.0
COC(=O)c1ccc(CSc2nnc(Nc3ccc(C)cc3)s2)o1	95.1*	-0.5	4.3
C[C@@H]1CN([C@H](C)CO)C(=O)Cc2cc(NC(=O)Cc3cn(C)c4ccccc34)ccc2O[C@H]1CN(C)Cc1ccc(C(F)(F)F)cc1	?	5.6	·
CC(C)NC(=O)CS(=O)(=O)c1ccccc1	112.1*	1.0	267.9
CCC(=O)Nc1ccc2c(c1)OC[C@@H](C)N(CC1CCOCC1)C[C@H](C)[C@H](OC)CN(C)C2=O	-6.8	-1.8	·
C[C@@H]1CN([C@H](C)CO)C(=O)Cc2cc(NS(=O)(=O)c3ccc(Cl)cc3)ccc2O[C@@H]1CN(C)Cc1ccc(Cl)c(Cl)c1	53.7	-6.4	·
CC(=O)N(C)C[C@H]1Oc2ncc(-c3ccccc3F)cc2C(=O)N([C@@H](C)CO)C[C@H]1C	-2.0	3.8	·
CCOC(=O)C1CCN(C=Nc2cc(C)on2)CC1	147.2*	0.1	-20.1
Cc1ccc(-c2nnn(CC(=O)N(CCO)C(C(=O)NC3CCCCC3)c3ccncc3)n2)o1 (centres undefined)	·	·	-5.7
CO[C@H]1CN(C)C(=O)c2cc(NC(=O)C3CCC3)ccc2OC[C@@H](C)N(C)C[C@H]1C	-0.4	42.6	·
CC(CNS(=O)(=O)c1ccccc1)Sc1nncn1C (centres undefined)	·	-6.9	63.6
C[C@@H]1CN([C@@H](C)CO)C(=O)c2cc(NS(=O)(=O)c3ccc(F)cc3)ccc2O[C@H]1CN(C)S(=O)(=O)c1ccccc1	13.1	-1.2	·
CCOC(=O)Cn1c(=O)c2c(nc3n2CCN3Cc2ccccc2)n(C)c1=O	134.3*	2.1	2.9
Cc1ccc(Nc2nc(N)nc(CN3CCCCCC3)n2)cc1	1.4	-0.5	-8.7
COc1cc(CC(=O)Nc2ccc(N3CCOCC3)cc2)cc(OC)c1OC	·	·	3.0
COCC(=O)Nc1ccc2c(c1)C(=O)N(C)[C@H]1CC[C@@H](CC(=O)NCc3ccccc3)O[C@@H]1CO2	-8.7	1.6	·
NC(=O)C(CC(=O)O)NC(=O)[C@@H]1CCCNc2c(I)cc([N+](=O)[O-])cc2C(=O)N[C@@H](CO)C(=O)N[C@@H](Cc2ccc(O)cc2)C(=O)N1 (some centres undefined)	159.4*	3.3	10.2
O=C(C[C@H]1C[C@@H]2c3cc(NC(=O)c4cccnc4)ccc3O[C@@H]2[C@@H](CO)O1)NCc1ccccn1	-0.9	-1.7	·
Cc1ccc(-c2ccc3c(c2)O[C@H](CN(C)S(C)(=O)=O)[C@@H](C)CN([C@H](C)CO)S3(=O)=O)cc1	-17.0	-5.7	·
CCOC(=O)C1Cc2ccccc2C(=O)O1 (centres undefined)	0.8	0.7	11.4
COc1ccc2c(c1OC)C(=O)OC2Nc1ccccc1S(=O)(=O)C(F)F (centres undefined)	-7.9	93.8*	4.7
SMILES	C2C12 statin	Cneo AK release	SUMO Mot1 rescue
C[C@H]1CCCCO[C@H](CN(C)S(=O)(=O)c2ccccc2)[C@@H](C)CN([C@@H](C)CO)C(=O)c2cc(NC(=O)Nc3ccc(F)cc3)ccc2O1	·	0.2	·
CCCCc1cc(=O)oc2c3c(cc(OCC(=O)N4CCC[C@H]4C(=O)O)c12)OC(C)(C)CC3	12.2	6.3	720.9*
CCC(CC)C(=O)Nc1nnc(SCC(=O)NC(C)(C)C)s1	·	0.2	923.6*
Cc1ccc(CNC(=O)CCCCn2c(=O)[nH]c3ccsc3c2=O)cc1	18.4	-0.9	-11.6
N#C/C(C(=O)N1CCCCC1)=C1/N=C(N)c2ccccc21	·	·	-1.0
COC(=O)C1CCN(C(=O)CSc2nnc(-c3ccncc3)o2)CC1	·	-0.7	312.0*
COc1c2c(nc3occc13)C(CC=C(C)C)(OC)C(OC(C)=O)CC2 (centres undefined)	8.3	-2.7	15.0
CCOc1ccccc1Nc1ncnc2ccccc12	85.9*	3.8	-6.3
CCCCc1ccc(S(=O)(=O)NCCc2ccncc2)cc1	125.6*	1.0	3.2
CC(C)NC(=O)N[C@H]1CC[C@H](CCNC(=O)C2CCCC2)O[C@H]1CO	1.3	-1.7	·
O=C(c1ccncc1)N1CCN(C2CCCCC2)CC1	8.6	-2.2	3.4
C[C@H](CO)N1C[C@H](C)[C@@H](CN(C)Cc2ccc3c(c2)OCO3)Oc2ccc(NC(=O)CCCCCC(=O)Nc3ccccc3N)cc2CC1=O	32.0	-0.8	·
COc1ccccc1C#Cc1ccc2c(c1)O[C@H](CN(C)C(C)=O)[C@H](C)CN([C@@H](C)CO)S2(=O)=O	-2.3	103.5*	·
CCCN1C[C@H](C)[C@@H](OC)CN(C)C(=O)c2cc(NC(=O)Nc3cccc(OC)c3)ccc2OC[C@H]1C	-10.9	·	·
CC(CCc1ccccc1)NC(=O)CN1CCN(Cc2ccc(Cl)cc2)C1=O (centres undefined)	67.0*	-1.2	4.6
CCC(OC(=O)c1cccs1)C(=O)NCc1ccco1 (centres undefined)	102.1*	-1.8	184.7
Cn1ncc(C#N)c1/N=C/N1CCCCCC1	-4.9	0.4	4.8
Cc1noc(C)c1NC(=O)NCC[C@@H]1CC[C@@H](NC(=O)c2ccccc2)[C@H](CO)O1	1.9	-3.1	·
COc1cccc(-c2ccc3n(c2=O)C[C@@H]2[C@@H](CO)[C@H](C(=O)NC4CCCC4)[C@H]3N2C)c1	-12.3	-1.5	·
O=P(c1ccccc1)(c1ccccc1)c1ccc(O)cc1	11.3	-1.2	348.9*
O=C(/C=C/NNC(=O)c1ccccc1)c1ccccc1	-7.4	-2.2	-15.3
C[C@@H]1CN([C@@H](C)CO)S(=O)(=O)c2ccc(C3=CCCC3)cc2O[C@@H]1CN(C)S(=O)(=O)c1cn(C)cn1	-26.6	-3.2	·
CC(C)CC#Cc1ccc([C@@H]2[C@@H](CO)N3CCCCN(C(=O)c4ccc5c(c4)OCO5)C[C@H]23)cc1	·	2.9	·
O=C(N/N=C/c1cc([N+](=O)[O-])ccc1N1CCCCCC1)c1ccccn1	·	·	8.4
O=C(O)CCCCCCCCc1cn(Cc2ccc(C(=O)c3ccccc3)cc2)nn1	·	1.4	-7.0
CN1CCN(C(=O)C[C@H]2C=C[C@H](NC(=O)c3ccc4c(c3)OCO4)[C@H](CO)O2)CC1	0.2	0.7	·
Cn1c(=N)c(S(=O)(=O)c2ccccc2)cc2c(=O)n3ccccc3nc21	-2.9	1.3	311.0*
COc1ccc(S(=O)(=O)Nc2cc3c4c(oc3c3ccccc23)CC(C)(C)CC4=O)cc1	·	-0.8	-3.6
O=C(Nc1ccc(Oc2cccc(C(F)(F)F)c2)nc1)c1ccco1	-22.5	4.5	342.1*
COc1ccc(S(=O)(=O)N2CCCCN3[C@H](CO)[C@H](c4ccc(C#CC(C)C)cc4)[C@H]3C2)cc1	-23.3	7.5	·
